According to ChEMBL document CHEMBL1134541, “Potent and selective carboxylic acid-based inhibitors of matrix metalloproteinases” (J Med Chem, 2001):
≈ marks a conversion by molar mass, not a printed value.

How the values were obtained:
Collagenase 3 = Collagenase 3 (Homo sapiens, UniProt P45452); experiment: In vitro inhibitory activity against matrix metalloprotease-13
Matrilysin = target: T1, Matrilysin (Homo sapiens, UniProt P09237); experiment: Inhibitory activity against matrix metalloprotease-7
T1 sequence (P09237 whole entry): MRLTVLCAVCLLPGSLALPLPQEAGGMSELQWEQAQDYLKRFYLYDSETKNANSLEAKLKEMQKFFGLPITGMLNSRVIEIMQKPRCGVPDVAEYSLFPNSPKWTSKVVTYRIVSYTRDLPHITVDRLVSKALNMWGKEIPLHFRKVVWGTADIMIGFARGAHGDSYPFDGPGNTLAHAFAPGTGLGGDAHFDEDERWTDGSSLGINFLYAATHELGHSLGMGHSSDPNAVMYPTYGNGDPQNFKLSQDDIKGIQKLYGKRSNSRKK
In short: (§1)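 Inhibition of each enzyme (MMP-1 collagenase-1, MMP-2 gelatinase A, MMP-3 stromelysin, MMP-7 matrilysin, MMP-8 collagenase-2, MMP-9 gelatinase B) was measured at pH 7.4 and reported as binding values. Compounds were tested as racemic mixtures. Standard deviations were under 30% of the mean values.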

[1] = target: 72 kDa type IV collagenase (Homo sapiens, UniProt P08253); experiment: In vitro inhibitory activity against matrix metalloprotease-2
72 kDa type IV collagenase, sequence (P08253 whole entry): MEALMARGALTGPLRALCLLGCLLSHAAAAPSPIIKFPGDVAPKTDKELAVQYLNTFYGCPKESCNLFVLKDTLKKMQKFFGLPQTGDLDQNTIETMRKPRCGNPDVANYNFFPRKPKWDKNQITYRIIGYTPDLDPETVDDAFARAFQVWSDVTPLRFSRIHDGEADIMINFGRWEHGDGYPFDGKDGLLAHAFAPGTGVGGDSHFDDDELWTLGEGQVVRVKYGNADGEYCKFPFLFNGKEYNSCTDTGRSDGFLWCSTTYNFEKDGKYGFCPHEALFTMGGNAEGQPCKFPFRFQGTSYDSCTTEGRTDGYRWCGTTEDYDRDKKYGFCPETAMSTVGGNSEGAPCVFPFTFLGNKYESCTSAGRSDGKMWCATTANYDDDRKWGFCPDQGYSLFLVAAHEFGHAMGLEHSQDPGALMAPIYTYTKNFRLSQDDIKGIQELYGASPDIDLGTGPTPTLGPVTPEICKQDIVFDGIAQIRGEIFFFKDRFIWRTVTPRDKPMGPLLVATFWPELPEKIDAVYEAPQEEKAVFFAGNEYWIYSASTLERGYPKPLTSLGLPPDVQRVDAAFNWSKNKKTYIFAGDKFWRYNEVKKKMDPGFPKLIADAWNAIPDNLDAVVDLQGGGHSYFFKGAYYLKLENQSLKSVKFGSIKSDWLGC

Neutrophil collagenase = Neutrophil collagenase (Homo sapiens, UniProt P22894); experiment: Inhibitory activity against matrix metalloprotease-8
Neutrophil collagenase, sequence (P22894 whole entry): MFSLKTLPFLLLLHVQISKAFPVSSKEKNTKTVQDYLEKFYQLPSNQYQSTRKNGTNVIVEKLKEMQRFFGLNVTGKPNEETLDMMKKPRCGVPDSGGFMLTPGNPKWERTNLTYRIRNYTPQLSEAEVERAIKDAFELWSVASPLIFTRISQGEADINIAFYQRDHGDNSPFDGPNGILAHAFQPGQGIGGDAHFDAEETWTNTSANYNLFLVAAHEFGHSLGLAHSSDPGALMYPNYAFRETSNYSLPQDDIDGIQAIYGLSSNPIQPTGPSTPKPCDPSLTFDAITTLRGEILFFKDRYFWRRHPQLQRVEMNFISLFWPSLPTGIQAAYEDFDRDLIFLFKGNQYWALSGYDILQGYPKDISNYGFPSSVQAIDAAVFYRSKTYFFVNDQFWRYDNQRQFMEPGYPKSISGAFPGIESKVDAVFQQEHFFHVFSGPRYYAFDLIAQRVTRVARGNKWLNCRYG

[2] = target: Matrix metalloproteinase-9 (Homo sapiens, UniProt P14780); experiment: In vitro inhibition of human matrix metalloprotease-9; in short: as §1
Matrix metalloproteinase-9, sequence (P14780 whole entry): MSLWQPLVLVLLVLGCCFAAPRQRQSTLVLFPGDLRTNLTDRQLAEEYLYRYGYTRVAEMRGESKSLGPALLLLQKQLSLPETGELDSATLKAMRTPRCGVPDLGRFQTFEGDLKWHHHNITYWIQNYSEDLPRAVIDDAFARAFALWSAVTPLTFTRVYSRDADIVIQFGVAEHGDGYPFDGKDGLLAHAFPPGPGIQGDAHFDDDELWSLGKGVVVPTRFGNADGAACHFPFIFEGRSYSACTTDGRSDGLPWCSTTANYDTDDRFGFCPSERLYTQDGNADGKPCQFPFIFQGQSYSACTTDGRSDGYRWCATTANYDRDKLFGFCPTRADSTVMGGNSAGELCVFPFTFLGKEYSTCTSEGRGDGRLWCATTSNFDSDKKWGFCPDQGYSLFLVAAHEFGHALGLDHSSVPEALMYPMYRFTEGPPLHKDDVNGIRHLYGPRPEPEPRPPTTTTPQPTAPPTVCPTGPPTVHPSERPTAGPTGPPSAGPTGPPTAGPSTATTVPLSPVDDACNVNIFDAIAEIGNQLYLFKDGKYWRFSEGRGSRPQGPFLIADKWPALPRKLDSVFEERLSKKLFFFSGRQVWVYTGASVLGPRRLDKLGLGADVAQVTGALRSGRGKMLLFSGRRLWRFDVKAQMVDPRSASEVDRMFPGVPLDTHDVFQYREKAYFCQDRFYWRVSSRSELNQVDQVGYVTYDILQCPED

Stromelysin-1 [3] = target: T2, Stromelysin-1 (Homo sapiens, UniProt P08254); experiment: (§2) In vitro inhibitory activity against matrix metalloprotease-3
T2 sequence (P08254 whole entry): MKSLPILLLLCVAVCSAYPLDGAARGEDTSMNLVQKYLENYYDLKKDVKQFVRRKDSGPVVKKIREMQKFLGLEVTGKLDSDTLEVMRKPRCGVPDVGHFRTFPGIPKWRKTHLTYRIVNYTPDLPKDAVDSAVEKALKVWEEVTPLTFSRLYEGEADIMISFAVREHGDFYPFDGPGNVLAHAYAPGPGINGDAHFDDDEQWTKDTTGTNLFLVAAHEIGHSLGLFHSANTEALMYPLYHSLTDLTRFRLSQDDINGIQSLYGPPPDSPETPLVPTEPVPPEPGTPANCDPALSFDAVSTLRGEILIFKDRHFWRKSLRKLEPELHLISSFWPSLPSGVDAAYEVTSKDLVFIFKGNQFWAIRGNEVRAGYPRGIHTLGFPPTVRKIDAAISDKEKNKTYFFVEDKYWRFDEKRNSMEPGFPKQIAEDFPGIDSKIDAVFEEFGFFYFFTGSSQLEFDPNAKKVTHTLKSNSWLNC

Interstitial collagenase [4] = target: T3, Interstitial collagenase (Homo sapiens, UniProt P03956); experiment: (§3) In vitro inhibitory activity against matrix metalloprotease-1
T3 sequence (P03956 whole entry): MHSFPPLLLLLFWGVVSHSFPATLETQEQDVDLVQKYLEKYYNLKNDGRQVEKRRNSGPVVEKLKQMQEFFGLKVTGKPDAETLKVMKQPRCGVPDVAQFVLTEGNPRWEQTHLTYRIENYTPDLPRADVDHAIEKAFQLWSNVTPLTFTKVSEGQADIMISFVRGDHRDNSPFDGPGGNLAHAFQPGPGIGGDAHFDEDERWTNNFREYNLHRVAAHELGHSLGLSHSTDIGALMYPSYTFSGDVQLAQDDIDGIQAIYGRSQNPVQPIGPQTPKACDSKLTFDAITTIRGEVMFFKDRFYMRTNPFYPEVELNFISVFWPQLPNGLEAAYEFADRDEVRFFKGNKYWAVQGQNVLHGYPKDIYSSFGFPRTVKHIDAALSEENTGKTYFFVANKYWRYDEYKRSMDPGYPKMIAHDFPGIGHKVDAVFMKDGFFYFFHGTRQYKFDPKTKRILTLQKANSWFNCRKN

Stromelysin-1 [5] = target: T2, Stromelysin-1; experiment: as §2; in short: as §1; remark: listed apart in the source
Interstitial collagenase [6] = target: T3, Interstitial collagenase; experiment: as §3; in short: as §1; remark: listed apart in the source

Row | SMILES | IC50 (Matrilysin) | IC50 [1] | IC50 [2] | IC50 (Interstitial collagenase [4]) | IC50 (Stromelysin-1 [5]) | IC50 (Interstitial collagenase [6]) | IC50 (Collagenase 3) | IC50 (Neutrophil collagenase) | solubility (physchem) | IC50 (Stromelysin-1 [3])
1 | COCCOC(=O)N1CCC(C(NS(=O)(=O)c2ccc(-c3ccc(OC)cc3)cc2)C(=O)O)CC1 (stereo in doubt; 13g) | 4110 nM | 0.8 nM | 55 nM | – | – | – | 3.5 nM | 3.4 nM | 8070 µg/mL (≈ 15.9 mM) | 133 nM
2 | COCCOC(=O)N1CCC(C(C(=O)O)N(CCOC)S(=O)(=O)c2ccc(-c3ccc(OC)cc3)cc2)CC1 (centres undefined) | 2650 nM | 0.6 nM | 9.1 nM | 1220 nM | – | – | 1 nM | 2.4 nM | 11100 µg/mL (≈ 19.6 mM) | 45.5 nM
3 | COCCOC(=O)N1CCC(C(NS(=O)(=O)c2ccc(-c3ccc(OC)cc3)cc2)C(=O)O)CC1 (stereo in doubt; 14i) | – | – | < 0.4 nM | – | – | – | 0.4 nM | 0.5 nM | – | 13.8 nM
4 | COCCOC(=O)N1CCC(C(NS(=O)(=O)c2ccc(-c3ccc(SC)cc3)cc2)C(=O)O)CC1 (centres undefined) | 1020 nM | 0.4 nM | 7.3 nM | 1080 nM | – | – | 1 nM | 1.8 nM | 3500 µg/mL (≈ 6.7 mM) | 40.6 nM
5 | COc1ccc(-c2ccc(S(=O)(=O)N[C@H](C(=O)O)C(C)C)cc2)cc1 | > 10000 nM | 6.6 nM | 747 nM | – | – | 8710 nM | 24.2 nM | 10.6 nM | – | 1890 nM
6 | O=C(CC(CSc1ccccc1)C(=O)O)c1ccc(-c2ccc(Cl)cc2)cc1 (centres undefined) | > 10000 nM | 91.3 nM | 3110 nM | > 10000 nM | – | – | 1570 nM | 303 nM | – | –
7 | COCCOC(=O)N1CCC(C(C(=O)O)N(C)S(=O)(=O)c2ccc(-c3ccc(OC)cc3)cc2)CC1 (centres undefined) | 3950 nM | 0.9 nM | 13.9 nM | 1850 nM | – | – | – | – | – | 69.6 nM
8 | COCCOC(=O)N1CCC(C(NS(=O)(=O)c2ccc(-c3ccccc3)cc2)C(=O)O)CC1 (centres undefined) | > 10000 nM | 24.2 nM | 415 nM | 6050 nM | – | – | 55.3 nM | 44.8 nM | – | 418 nM
9 | COc1ccc(-c2ccc(S(=O)(=O)NC(CC#Cc3ccccc3)C(=O)O)cc2)cc1 (centres undefined) | > 10000 nM | 12.5 nM | 553 nM | – | – | – | – | 9.4 nM | – | –
10 | CCCCOc1ccc(S(=O)(=O)NC(C(=O)O)C2CCN(C(=O)OCCOC)CC2)cc1 (centres undefined) | > 10000 nM | 549 nM | 2990 nM | > 10000 nM | – | – | 791 nM | 294 nM | – | 678 nM
11 | COc1ccc(-c2ccc(S(=O)(=O)NC(C(=O)O)C3CCN(C(=O)OC(C)C)CC3)cc2)cc1 (centres undefined) | 1740 nM | < 0.4 nM | 11.7 nM | 1400 nM | – | – | 1 nM | 1.5 nM | 130 µg/mL (≈ 0.265 mM) | 41.8 nM
12 | COCCOC(=O)N1CCC(C(NS(=O)(=O)c2ccc(Oc3ccccc3)cc2)C(=O)O)CC1 (centres undefined) | > 10000 nM | 58.1 nM | 597 nM | > 10000 nM | – | – | 140 nM | 25.8 nM | – | 399 nM
13 | COCCOC(=O)N1CCC(C(C(=O)O)N(Cc2ccccn2)S(=O)(=O)c2ccc(-c3ccc(OC)cc3)cc2)CC1 (centres undefined) | 3640 nM | 1 nM | 18.7 nM | 3310 nM | – | – | 3 nM | 3.2 nM | – | 86.1 nM

Continued, in another order:

Row | IC50 (Matrilysin) | IC50 [1] | IC50 [2] | IC50 (Interstitial collagenase [4]) | IC50 (Stromelysin-1 [5]) | IC50 (Interstitial collagenase [6]) | SMILES | IC50 (Collagenase 3) | IC50 (Neutrophil collagenase) | solubility (physchem) | IC50 (Stromelysin-1 [3])
14 | 9870 nM | 1 nM | 94.9 nM | 2760 nM | – | – | CCOC(=O)N1CCC(C(NS(=O)(=O)c2ccc(-c3ccc(OC)cc3)cc2)C(=O)O)CC1 (centres undefined) | – | – | – | 162 nM
15 | 3660 nM | – | 6.6 nM | 1370 nM | – | – | COc1ccc(-c2ccc(S(=O)(=O)N[C@@H](C(=O)O)C3CCN(C(=O)OC(C)(C)C)CC3)cc2)cc1 | – | – | – | 33.7 nM
16 | 4240 nM | 53 nM | 1760 nM | 3890 nM | 4840 nM | – | COc1ccc(-c2ccc(S(=O)(=O)NC(C(=O)O)C3CCNCC3)cc2)cc1 (centres undefined) | 264 nM | 30.2 nM | – | –
17 | 5650 nM | 2.8 nM | 177 nM | 5210 nM | – | – | COC(=O)N1CCC(C(NS(=O)(=O)c2ccc(-c3ccc(OC)cc3)cc2)C(=O)O)CC1 (centres undefined) | – | – | – | 657 nM
18 | 2590 nM | – | 5.4 nM | 1420 nM | – | – | COc1ccc(-c2ccc(S(=O)(=O)NC(C(=O)O)C3CCN(C(=O)OC(C)(C)C)CC3)cc2)cc1 (centres undefined) | – | – | – | 56.4 nM
19 | 8510 nM | – | 71.5 nM | 3490 nM | – | – | COc1ccc(-c2ccc(S(=O)(=O)N[C@H](C(=O)O)C3CCN(C(=O)OC(C)(C)C)CC3)cc2)cc1 | – | – | – | 345 nM
20 | 8570 nM | 1.1 nM | 50.8 nM | 1760 nM | – | – | COc1ccc(-c2ccc(S(=O)(=O)NC(C(=O)O)C3CCN(C(=O)N4CCOCC4)CC3)cc2)cc1 (centres undefined) | – | – | – | 221 nM
21 | 4370 nM | 3.2 nM | 137 nM | 4900 nM | – | – | COc1ccc(-c2ccc(S(=O)(=O)NC(C(=O)O)C3CCN(C(=O)CC(C)C)CC3)cc2)cc1 (centres undefined) | – | – | – | 739 nM
